According to article PMC9476207 (ACS Omega, 2022):

Columns and labels:
Experiment in all cases: NCI-60 single-dose antiproliferative screen
Type in all cases: cell-based
SK-MEL-5 = details: Homo sapiens, SK-MEL-5, 48 h, read-out: growth percent
Method in brief: (§1)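 Cells grown in RPMI 1640 with 5% FBS and 2 mM L-glutamine, plated and held 24 h at 37 °C; time-zero plates TCA-fixed. DMSO stocks were diluted in gentamicin-containing medium to a final 10^-5 M, with a DMSO-only control. Exposure 48 h, 5% CO2. Adherent cells TCA-fixed 1 h at 4 °C, stained with 0.4% SRB, solubilised in 10 mM Trizma base, read at 515 nm. Growth percent derived from ODtzero, ODtest and ODctrl.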

M14 = details: Homo sapiens, M14, 48 h, read-out: growth percent
Method in brief: (§2)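 NCI-60 protocol. Lines were grown in RPMI 1640 with 5% FBS and 2 mM L-glutamine, plated and incubated 24 h at 37 °C; time-zero plates were TCA-fixed. The test compound was dissolved in DMSO, diluted in medium with 50 μg/mL gentamicin and given once at a final 10^-5 M (DMSO control) for 48 h. Cells were fixed with cold TCA (1 h, 4 °C) and stained with 0.4% SRB in 1% acetic acid for 10 min. Dye was dissolved in 10 mM Trizma base and read at 515 nm. Growth percent was calculated from time-zero, test and control ODs.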

IGROV1 = details: Homo sapiens, IGROV-1, 48 h, read-out: growth percent
Method in brief: as §2

RPMI-8226 = details: Homo sapiens, RPMI-8226, 48 h, read-out: growth percent
Method in brief: as §2

BT-549 = details: Homo sapiens, BT-549, 48 h, read-out: growth percent
Method in brief: as §2

LOX IMVI = details: Homo sapiens, 48 h, read-out: growth percent
Method in brief: as §2

SK-MEL-2 = details: Homo sapiens, SK-MEL-2, 48 h, read-out: growth percent
Method in brief: as §1

CCRF-CEM = details: Homo sapiens, 48 h, read-out: growth percent
Method in brief: as §2

OVCAR-8 = details: Homo sapiens, OVCAR-8, 48 h, read-out: growth percent
Method in brief: as §2

TK-10 = details: Homo sapiens, TK-10, 48 h, read-out: growth percent
Method in brief: as §1

CAKI-1 = details: Homo sapiens, CAKI-1, 48 h, read-out: growth percent
Method in brief: as §2

SF-268 = details: Homo sapiens, SF-268, 48 h, read-out: growth percent
Method in brief: as §2

UACC-62 = details: Homo sapiens, UACC-62, 48 h, read-out: growth percent
Method in brief: as §1

SN12C = details: Homo sapiens, 48 h, read-out: growth percent
Method in brief: as §1

COLO205 = details: Homo sapiens, COLO 205, 48 h, read-out: growth percent
Method in brief: as §2

SNB-75 = details: Homo sapiens, SNB-75, 48 h, read-out: growth percent
Method in brief: as §1

HOP-92 = details: Homo sapiens, HOP-92, 48 h, read-out: growth percent
Method in brief: as §2

HCT-15 = details: Homo sapiens, HCT-15, 48 h, read-out: growth percent
Method in brief: as §2

MCF-7 = details: Homo sapiens, MCF7, 48 h, read-out: growth percent
Method in brief: as §2

KM12 = details: Homo sapiens, KM12, 48 h, read-out: growth percent
Method in brief: as §2

UO-31 = details: Homo sapiens, UO-31, 48 h, read-out: growth percent
Method in brief: as §1

RXF 393 = details: Homo sapiens, RXF 393, 48 h, read-out: growth percent
Method in brief: as §2

NCI-H226 = details: Homo sapiens, NCI-H226, 48 h, read-out: growth percent
Method in brief: as §2

SW-620 = details: Homo sapiens, SW-620, 48 h, read-out: growth percent
Method in brief: as §1

NCI-H23 = details: Homo sapiens, NCI-H23, 48 h, read-out: growth percent
Method in brief: as §2

UACC-257 = details: Homo sapiens, UACC-257, 48 h, read-out: growth percent
Method in brief: as §1

U251 = details: Homo sapiens, U-251, 48 h, read-out: growth percent
Method in brief: as §1

DU-145 = details: Homo sapiens, DU-145, 48 h, read-out: growth percent
Method in brief: as §2

NCI-H460 = details: Homo sapiens, NCI-H460, 48 h, read-out: growth percent
Method in brief: as §2

OVCAR-4 = details: Homo sapiens, OVCAR-4, 48 h, read-out: growth percent
Method in brief: as §2

NCI-H322M = details: Homo sapiens, 48 h, read-out: growth percent
Method in brief: as §2

MDA-MB-435 = details: Homo sapiens, MDA-MB-435, 48 h, read-out: growth percent
Method in brief: as §2

HT29 = details: Homo sapiens, HT-29, 48 h, read-out: growth percent
Method in brief: as §2

SF-539 = details: Homo sapiens, SF-539, 48 h, read-out: growth percent
Method in brief: as §1

OVCAR-3 = details: Homo sapiens, OVCAR-3, 48 h, read-out: growth percent
Method in brief: as §2

## COc1cc(CNC(=O)CCCC/C=C/C(C)C)ccc1OCc1cn(-c2ccc(C(F)(F)F)cc2)nn1 [14g, (E)-N-(3-Methoxy-4-((1-(4-(trifluoromethyl)phenyl)-1H-1,2,3-triazol-4-yl)methoxy)benzyl)-8-methylnon-6-enamide]
SK-MEL-5
  activity at 10 µM: 97.1%
M14
  activity at 10 µM: 97.5%
IGROV1
  activity at 10 µM: 58.7%
RPMI-8226
  activity at 10 µM: 53.4%
BT-549
  activity at 10 µM: 80.4%
LOX IMVI
  activity at 10 µM: 60.3%
SK-MEL-2
  activity at 10 µM: 95.1%
CCRF-CEM
  activity at 10 µM: 68.8%
OVCAR-8
  activity at 10 µM: 41.1%
TK-10
  activity at 10 µM: 20.4%
CAKI-1
  activity at 10 µM: 85.8%
SF-268
  activity at 10 µM: 87.8%
UACC-62
  activity at 10 µM: 84.3%
SN12C
  activity at 10 µM: 65.6%
COLO205
  activity at 10 µM: 72.6%
SNB-75
  activity at 10 µM: 49.7%
HOP-92
  activity at 10 µM: 13.8%
HCT-15
  activity at 10 µM: 59.7%
MCF-7
  activity at 10 µM: 80.7%
KM12
  activity at 10 µM: 81.2%
UO-31
  activity at 10 µM: 92.8%
RXF 393
  activity at 10 µM: 90.2%
NCI-H226
  activity at 10 µM: 53.6%
SW-620
  activity at 10 µM: 41.3%
NCI-H23
  activity at 10 µM: 94.6%
UACC-257
  activity at 10 µM: 98.2%
U251
  activity at 10 µM: 46.7%
DU-145
  activity at 10 µM: 62.2%
NCI-H460
  activity at 10 µM: 16.7%
OVCAR-4
  activity at 10 µM: 98.6%
NCI-H322M
  activity at 10 µM: 96.2%
MDA-MB-435
  activity at 10 µM: 107%
HT29
  activity at 10 µM: 79%
SF-539
  activity at 10 µM: 81.9%
OVCAR-3
  activity at 10 µM: 107%

## COc1cc(CNC(=O)C[C@H](C)CCC=C(C)C)ccc1OCc1cn(-c2ccc(Cl)cc2)nn1 [18b, (R)-N-(4-((1-(4-Chlorophenyl)-1H-1,2,3-triazol-4-yl)methoxy)-3-methoxybenzyl)-3,7-dimethyloct-6-enamide]
SK-MEL-5
  activity at 10 µM: 62.8%
M14
  activity at 10 µM: 90.8%
IGROV1
  activity at 10 µM: 80.2%
RPMI-8226
  activity at 10 µM: 75.3%
BT-549
  activity at 10 µM: 87.4%
LOX IMVI
  activity at 10 µM: 59.7%
SK-MEL-2
  activity at 10 µM: 83.6%
CCRF-CEM
  activity at 10 µM: 92.9%
OVCAR-8
  activity at 10 µM: 49.1%
TK-10
  activity at 10 µM: 95.6%
CAKI-1
  activity at 10 µM: 45.9%
SF-268
  activity at 10 µM: 95.4%
UACC-62
  activity at 10 µM: 65.7%
SN12C
  activity at 10 µM: 67.7%
COLO205
  activity at 10 µM: 91.1%
SNB-75
  activity at 10 µM: 41.6%
HOP-92
  activity at 10 µM: 53%
HCT-15
  activity at 10 µM: 65.3%
MCF-7
  activity at 10 µM: 51.6%
KM12
  activity at 10 µM: 87.7%
UO-31
  activity at 10 µM: 62.5%
RXF 393
  activity at 10 µM: 56.1%
NCI-H226
  activity at 10 µM: 63.8%
SW-620
  activity at 10 µM: 76.8%
NCI-H23
  activity at 10 µM: 64.9%
UACC-257
  activity at 10 µM: 85.5%
U251
  activity at 10 µM: 57.7%
DU-145
  activity at 10 µM: 82.8%
NCI-H460
  activity at 10 µM: 65%
OVCAR-4
  activity at 10 µM: 52.7%
NCI-H322M
  activity at 10 µM: 83.5%
MDA-MB-435
  activity at 10 µM: 84.9%
HT29
  activity at 10 µM: 79.6%
SF-539
  activity at 10 µM: 67.7%
OVCAR-3
  activity at 10 µM: 82.3%

## COc1cc(CNC(=O)CCCC/C=C/C(C)C)ccc1OCc1cn(-c2ccc(Cl)cc2)nn1 [14a, (E)-N-(4-((1-(4-Chlorophenyl)-1H-1,2,3-triazol-4-yl)methoxy)-3-methoxybenzyl)-8-methylnon-6-enamide]
SK-MEL-5
  activity at 10 µM: 77.6%
M14
  activity at 10 µM: 90.6%
IGROV1
  activity at 10 µM: 93.4%
RPMI-8226
  activity at 10 µM: 60.8%
BT-549
  activity at 10 µM: 86.8%
LOX IMVI
  activity at 10 µM: 85.6%
SK-MEL-2
  activity at 10 µM: 102%
CCRF-CEM
  activity at 10 µM: 72.4%
OVCAR-8
  activity at 10 µM: 79%
TK-10
  activity at 10 µM: 99.3%
CAKI-1
  activity at 10 µM: 89%
SF-268
  activity at 10 µM: 84%
UACC-62
  activity at 10 µM: 67.8%
SN12C
  activity at 10 µM: 80.2%
COLO205
  activity at 10 µM: 108%
SNB-75
  activity at 10 µM: 76.4%
HOP-92
  activity at 10 µM: 77.1%
HCT-15
  activity at 10 µM: 91.8%
MCF-7
  activity at 10 µM: 84.9%
KM12
  activity at 10 µM: 95.6%
UO-31
  activity at 10 µM: 76.6%
RXF 393
  activity at 10 µM: 98%
NCI-H226
  activity at 10 µM: 70.4%
SW-620
  activity at 10 µM: 88.7%
NCI-H23
  activity at 10 µM: 78.7%
UACC-257
  activity at 10 µM: 91.6%
U251
  activity at 10 µM: 86.9%
DU-145
  activity at 10 µM: 98.9%
NCI-H460
  activity at 10 µM: 79.9%
OVCAR-4
  activity at 10 µM: 82.6%
NCI-H322M
  activity at 10 µM: 92.2%
MDA-MB-435
  activity at 10 µM: 99.3%
HT29
  activity at 10 µM: 88.4%
SF-539
  activity at 10 µM: 87.1%
OVCAR-3
  activity at 10 µM: 105%

## COc1cc(CNC(=O)CCCC/C=C/C(C)C)ccc1OCc1cn(-c2ccc(C)cc2)nn1 [14n, (E)-N-(3-Methoxy-4-((1-(p-tolyl)-1H-1,2,3-triazol-4-yl)methoxy)benzyl)-8-methylnon-6-enamide]
SK-MEL-5
  activity at 10 µM: 86.8%
M14
  activity at 10 µM: 93.3%
IGROV1
  activity at 10 µM: 98.5%
RPMI-8226
  activity at 10 µM: 74.1%
BT-549
  activity at 10 µM: 105%
LOX IMVI
  activity at 10 µM: 85.1%
SK-MEL-2
  activity at 10 µM: 91.9%
CCRF-CEM
  activity at 10 µM: 87.3%
OVCAR-8
  activity at 10 µM: 76.5%
TK-10
  activity at 10 µM: 101%
CAKI-1
  activity at 10 µM: 88.5%
SF-268
  activity at 10 µM: 81.7%
UACC-62
  activity at 10 µM: 70.2%
SN12C
  activity at 10 µM: 89.3%
COLO205
  activity at 10 µM: 115%
SNB-75
  activity at 10 µM: 99.5%
HOP-92
  activity at 10 µM: 83.5%
HCT-15
  activity at 10 µM: 104%
MCF-7
  activity at 10 µM: 96.3%
KM12
  activity at 10 µM: 96%
UO-31
  activity at 10 µM: 75.8%
RXF 393
  activity at 10 µM: 102%
NCI-H226
  activity at 10 µM: 75.8%
SW-620
  activity at 10 µM: 102%
NCI-H23
  activity at 10 µM: 87.9%
UACC-257
  activity at 10 µM: 88.2%
U251
  activity at 10 µM: 81.7%
DU-145
  activity at 10 µM: 97%
NCI-H460
  activity at 10 µM: 93.2%
OVCAR-4
  activity at 10 µM: 88.8%
NCI-H322M
  activity at 10 µM: 89.4%
MDA-MB-435
  activity at 10 µM: 109%
HT29
  activity at 10 µM: 100%
SF-539
  activity at 10 µM: 100%
OVCAR-3
  activity at 10 µM: 91.8%
